Reference: ChEMBL document CHEMBL2385079, “Design, synthesis and pharmacological characterization of analogs of 2-aminoethyl diphenylborinate (2-APB), a known store-operated calcium channel blocker, for inhibition of TRPV6-mediated calcium transport” (Bioorg Med Chem, 2013)
The source made the active and inactive calls. The rule behind the calls is not given here.

Experiments:
[1] = target: T1, Transient receptor potential cation channel subfamily V member 6 (Homo sapiens, UniProt Q9H1D0); test: Inhibition of human TRPV6 transfected in HEK293 cells assessed as inhibition of Ca2+ influx after 5 mins by FLIPR assay; assay type: cell-based
T1 sequence (Q9H1D0 whole entry): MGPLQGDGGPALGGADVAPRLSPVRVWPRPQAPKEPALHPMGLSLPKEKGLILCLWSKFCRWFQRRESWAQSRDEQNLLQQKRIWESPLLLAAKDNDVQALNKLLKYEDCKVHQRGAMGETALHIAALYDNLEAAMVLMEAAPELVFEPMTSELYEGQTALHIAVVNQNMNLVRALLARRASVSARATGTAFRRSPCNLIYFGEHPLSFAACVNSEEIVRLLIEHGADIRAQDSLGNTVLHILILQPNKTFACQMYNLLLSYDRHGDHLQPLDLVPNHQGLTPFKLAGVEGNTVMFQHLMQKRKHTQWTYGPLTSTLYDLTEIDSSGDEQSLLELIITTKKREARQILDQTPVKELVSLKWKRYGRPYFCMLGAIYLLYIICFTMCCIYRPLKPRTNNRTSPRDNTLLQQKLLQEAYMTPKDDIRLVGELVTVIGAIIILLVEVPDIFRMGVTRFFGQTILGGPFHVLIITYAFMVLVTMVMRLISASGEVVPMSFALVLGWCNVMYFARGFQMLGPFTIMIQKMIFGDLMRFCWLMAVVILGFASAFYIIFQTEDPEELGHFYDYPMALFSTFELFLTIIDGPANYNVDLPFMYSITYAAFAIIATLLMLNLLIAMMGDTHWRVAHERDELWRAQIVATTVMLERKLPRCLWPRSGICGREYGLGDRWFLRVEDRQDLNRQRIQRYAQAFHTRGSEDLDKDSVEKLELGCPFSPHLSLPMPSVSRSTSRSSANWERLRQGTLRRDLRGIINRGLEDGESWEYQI
Procedure, shortened: (§1)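 HEK293 clone stably expressing RFP-tagged hTRPV6, made by Lipofectamine transfection, G418 selection and picking of red-fluorescent single-cell colonies. Cells plated at 40,000/well and used after 36 h, then loaded 1 h at 37 °C with Calcium-5 in nominally Ca2+-free Krebs buffer. After a 50 s baseline, compound is given for 5 min. Then 2 mM CaCl2 or 50 µM CdCl2 is added, and the initial rate of fluorescence increase is read by FLIPR Tetra. IC50 is the average of six independent experiments.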

[2] = Stability of the compound in CHCl3 by NMR analysis; assay type: physicochemical
[3] = target: T1, Transient receptor potential cation channel subfamily V member 6; test: Inhibition of human TRPV6 transfected in HEK293 cells assessed as inhibition of Cd2+ influx after 5 mins by FLIPR assay; assay type: cell-based; procedure, shortened: as §1
ORAI 1/2/3 [4] = target: T2, ORAI 1/2/3 (Homo sapiens, UniProt Q96D31+Q96SN7+Q9BRQ5); test: Inhibition of ORAl1/2/3 in HEK293 cells assessed as inhibition of Ca2+ influx after 10 mins by FLIPR assay in presence of thapsigargin; assay type: cell-based
Procedure, shortened: (§2)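 Untransfected HEK293 cells plated at 40,000 cells/well, used after 36 h and loaded 1 h at 37 °C with Calcium-5 dye in nominally Ca2+-free modified Krebs buffer (117 mM NaCl, 4.8 mM KCl, 1 mM MgCl2, 10 mM HEPES). After a 50 s baseline, compound is added together with 1 µM thapsigargin for 10 min. Ca2+ or Cd2+ is then added, and the rate of fluorescence rise is read by FLIPR Tetra (ex 470–495, em 515–575 nm). IC50 is the mean of six experiments.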

ORAI 1/2/3 [5] = target: T2, ORAI 1/2/3; test: Inhibition of ORAl1/2/3 in HEK293 cells assessed as inhibition of Cd2+ influx after 10 mins by FLIPR assay in presence of thapsigargin; assay type: cell-based; procedure, shortened: as §2
[6] = target: T3, Transient receptor potential cation channel subfamily V member 6 (Homo sapiens) (UniProt Q9H1D0); test: Inhibition of human TRPV6 transfected in HEK293 cells assessed as inhibition of Cd2+ influx up to 500 uM after 5 mins by FLIPR assay; assay type: cell-based; procedure, shortened: as §1
T3 sequence (whole entry): T1 sequence (Q9H1D0 whole entry)

ORAI 1/2/3 [7] = target: T2, ORAI 1/2/3; test: Inhibition of ORAl1/2/3 in HEK293 cells assessed as inhibition of Cd2+ influx up to 500 uM after 10 mins by FLIPR assay in presence of thapsigargin; assay type: cell-based; procedure, shortened: as §2
[8] = target: T3, Transient receptor potential cation channel subfamily V member 6 (Homo sapiens); test: Inhibition of human TRPV6 transfected in HEK293 cells assessed as inhibition of Ca2+ influx up to 500 uM after 5 mins by FLIPR assay; assay type: cell-based; procedure, shortened: as §1
ORAI 1/2/3 [9] = target: T2, ORAI 1/2/3; test: Inhibition of ORAl1/2/3 in HEK293 cells assessed as inhibition of Ca2+ influx up to 500 uM after 10 mins by FLIPR assay in presence of thapsigargin; assay type: cell-based; procedure, shortened: as §2
[10] = target: T1, Transient receptor potential cation channel subfamily V member 6; test: Inhibition of human TRPV6 transfected in HEK293 cells; assay type: cell-based; procedure, shortened: as §1
[11] = target: T3, Transient receptor potential cation channel subfamily V member 6 (Homo sapiens); test: Ratio of 2-APB IC50 to compound IC50 for human TRPV6
HEK293 = test: Selectivity ratio of IC50 for ORAl1/2/3 in HEK293 cells to IC50 for human TRPV6 transfected in HEK293 cells; assay type: cell-based

Structure (SMILES) | IC50 [1] [µM] | IC50 [3] [µM] | IC50 (ORAI 1/2/3 [4]) [µM] | IC50 (ORAI 1/2/3 [5]) [µM] | other results
O=C1O[B-](c2ccccc2)(c2ccccc2)[NH2+][C@H]1CO | 36.6 | 20.2 | 40.5 | 9.8 | Stability [2]: Stable
Fc1ccc([B-]2(c3ccccc3)[NH2+]CCO2)cc1 (stereo unspecified) | 18.8 | 33.6 | 9.3 | 9.8 | 
Cc1ccccc1[B-]1(c2ccccc2)[NH2+]CCO1 (stereo unspecified) | 31.1 | 67.9 | 10 | 9.9 | 
c1ccc(-c2ccc([B-]3(c4ccccc4)[NH2+]CCO3)cc2)cc1 (stereo unspecified) | 72.3 | 51.3 | 13.4 | 7.7 | 
OB(O)O |  |  |  |  | inhibition [6]: inactive; inhibition (ORAI 1/2/3 [7]): inactive; inhibition [8]: inactive; inhibition (ORAI 1/2/3 [9]): inactive
OC(c1ccccc1)c1ccccc1 [DIPHENYLMETHANOL] |  |  | > 500 | > 500 | inhibition [6]: inactive; inhibition [8]: inactive
Cc1ccc([B-]2(c3ccccc3)[NH2+]CCO2)cc1 (stereo unspecified) | 18.9 | 12.9 | 8.6 | 2.7 | 
c1ccc([B-]2(c3ccccc3)OC[C@@H]3CCC[NH+]32)cc1 (stereo partly specified) | 18.8 | 28 | 8.9 | 10.2 | 
c1ccc(OB(Oc2ccccc2)Oc2ccccc2)cc1 |  |  |  |  | inhibition [6]: inactive; inhibition (ORAI 1/2/3 [7]): inactive; inhibition [8]: inactive; inhibition (ORAI 1/2/3 [9]): inactive
c1ccc([B-]2(c3ccccc3)OCc3cccc[n+]32)cc1 | 34.9 | 41.5 | 10.7 | 10.2 | 
CCCCc1ccc([B-]2(c3ccccc3)[NH2+]CCO2)cc1 (stereo unspecified) | 14.3 | 12.1 | 3.5 | 2.4 | 
Fc1ccc([B-]2(c3ccc(F)cc3)[NH2+]CCO2)cc1 | 17 | 14.2 | 9 | 5.9 | 
NCCOC(c1ccccc1)c1ccccc1 | 159 | > 500 | 106 | 184.2 | 
OB1c2ccccc2CCc2ccccc21 | > 500 | > 500 | 33.3 | 36.4 | 
c1ccc([B-]2(c3ccccc3)[NH2+]CCO2)cc1 | 20.7 | 24.5 | 22.9 | 11.9 | IC50 [10]: 22 µM
Cc1ccc([B-]2(c3ccc(C)cc3)[NH2+]CCO2)cc1 | 14.4 | 17.1 | 1.6 | 7.4 | 
OB(c1ccccc1)c1ccc(Cl)cc1 | 9.7 | 12 | 21.8 | 6.4 | 
COc1ccccc1B(O)c1ccccc1OC | > 500 | > 500 | 13.2 | 11.8 | 
c1ccc([B-]2(c3ccccc3)[NH2+]CCCO2)cc1 | 16.2 | 28.1 | 7.9 | 8.2 | 
Brc1ccc([B-]2(c3ccccc3)[NH2+]CCO2)cc1 (stereo unspecified) | 13.2 | 9.8 | 3.4 | 4.9 | 
c1ccc([B-]2(c3ccccc3)[NH2+]CCS2)cc1 | 127 | 93.5 | 51.8 | 44.6 | 

Structure (SMILES) | IC50 [1] [µM] | IC50 [3] [µM] | IC50 (ORAI 1/2/3 [4]) [µM] | IC50 (ORAI 1/2/3 [5]) [µM] | other results
COc1ccc([B-]2(c3ccc(OC)cc3)[NH2+]CCO2)cc1 | > 100 | 89.8 | 12.4 | 25.8 | 
C[N+]1(C)CCO[B-]1(c1ccccc1)c1ccccc1 | 63.6 | 19.8 | 8.9 | 5.1 | 
OB(c1ccc(C(F)(F)F)cc1)c1ccc(C(F)(F)F)cc1 | 10.8 | 11.2 | 7.6 | 9.5 | 
c1ccc([B-]2(c3ccccc3)OCC[N+]23CCNCC3)cc1 | 15 | 24.3 | 6 | 2.2 | 
OB(O)c1ccccc1 |  |  |  |  | inhibition [6]: inactive; inhibition (ORAI 1/2/3 [7]): inactive; inhibition [8]: inactive; inhibition (ORAI 1/2/3 [9]): inactive
Cc1ccc(B(O)c2ccc(C)cc2)cc1 | 18.6 | 29 | 23 | 25.9 | 
c1ccc([B-]2(c3ccccc3)Oc3cccc4ccc[n+]2c34)cc1 |  |  |  |  | inhibition [6]: inactive; inhibition (ORAI 1/2/3 [7]): inactive; inhibition [8]: inactive; inhibition (ORAI 1/2/3 [9]): inactive
c1ccc([B-]2(c3cccnc3)[NH2+]CCO2)cc1 (stereo unspecified) |  |  |  |  | inhibition [6]: inactive; inhibition (ORAI 1/2/3 [7]): inactive; inhibition [8]: inactive; inhibition (ORAI 1/2/3 [9]): inactive
OB(c1ccc(F)cc1)c1ccc(F)cc1 | 37.1 | 61.6 | 26.6 | 17.1 | 
O=C1O[B-](c2ccccc2)(c2ccccc2)[NH2+][C@H]1Cc1c[nH]c2ccccc12 |  |  | 6.9 | 14.7 | inhibition [6]: inactive; inhibition [8]: inactive
OB(c1ccccc1)c1ccc(C(F)(F)F)cc1 | 11.3 | 12.5 |  |  | 
O=C1C[NH2+][B-](c2ccccc2)(c2ccccc2)O1 | 12.9 | 30.6 | 38.6 | 11 | Stability [2]: Stable
Ic1ccc([B-]2(c3ccccc3)[NH2+]CCO2)cc1 (stereo unspecified) | 5.4 | 5.2 | 2.8 | 7.2 | Ratio IC50 [11]: 4
c1ccc(B(OB(c2ccccc2)c2ccccc2)c2ccccc2)cc1 | 19.2 | 17.7 | 11.4 | 13.4 | 
COc1ccccc1[B-]1(c2ccccc2OC)[NH2+]CCO1 | > 500 | 412 | 11.6 | 10.5 | 
CN(C)CCOC(c1ccccc1)c1ccccc1 [DIPHENHYDRAMINE] |  |  | > 500 | > 500 | inhibition [6]: inactive; inhibition [8]: inactive
FC(F)(F)c1ccc([B-]2(c3ccc(C(F)(F)F)cc3)[NH2+]CCO2)cc1 | 16.3 | 13.7 | 2.1 | 3.2 | 
OB(c1ccccc1)c1ccccc1 [DIPHENYL BORINIC ACID] | 19.1 | 31.5 | 9.8 | 8.7 | 
c1ccc([B-]2(c3ccccc3)OC[C@H]3CCC[NH+]32)cc1 (stereo partly specified) | 18.5 | 30.6 | 8 | 10.1 | 
CB(O)O [METHANE BORONIC ACID] |  |  | > 500 | > 500 | inhibition [6]: inactive; inhibition [8]: inactive
Cc1ccc([B-]2(c3ccccc3)[NH2+]CCO2)s1 (stereo unspecified) | 12.3 | 10 | 30.9 | 25.2 | Ratio IC50 (HEK293): 2.5
